Laboratory results published in ChEMBL document CHEMBL3351669, “Oxidized derivatives of macroline, sarpagine, and pleiocarpamine alkaloids from Alstonia angustifolia” (J Nat Prod, 2014).

Assays:
Assay type in all cases: functional, cell-based
KB = experiment: Cytotoxicity against vincristine-sensitive human KB cells
Procedure, shortened: (§1)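 Alkaloids tested alone, without vincristine, in parallel on vincristine-sensitive KB and vincristine-resistant KB/VJ300 cells. IC50 determined, in μg/mL.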

[1] = Cytotoxicity against vincristine-resistant human KB/VJ300 cells; procedure, shortened: as §1
[2] = Cytotoxicity against multi-drug resistant human KB/VJ300 cells in presence of 0.1 ug/ml vincristine
Procedure, shortened: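 Multidrug-resistance reversal test in vincristine-resistant KB/VJ300 cells. Test alkaloid is co-applied with vincristine at 0.1 μg/mL (0.12 μM). The IC50 of the test alkaloid is determined under this co-treatment, in μg/mL.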

Row | SMILES | IC50 (KB) | IC50 [1] | IC50 [2]
1 | COc1ccc2c(c1)c1c(n2C)[C@@H]2C[C@H]3[C@@H](CO)[C@H](C)OC[C@H]3[C@H](C1)N2C | > 25 µg/mL | > 25 µg/mL | 
2 | C[C@H]1OC[C@@H]2[C@H]3C[C@H]4c5c(c6ccccc6n5C)C[C@@H]2[N+]4(C)[C@H](O)[C@H]31 | > 25 µg/mL | > 25 µg/mL | 
3 | C/C=C1\C(=O)OC[C@H]2[C@@H]3Cc4c(n(C)c5ccccc45)[C@H](C[C@@H]12)N3 | > 25 µg/mL | > 25 µg/mL | 
4 | C/C=C1/CN2[C@H]3C[C@H]1C(CO)[C@@H]2Cc1c3[nH]c2ccccc12 (some centres not stated) | > 25 µg/mL | > 25 µg/mL | 
5 | C[C@H]1OC[C@@H]2[C@@H](C[C@H]3c4c(c5ccccc5n4C)C[C@@H]2N3C)[C@@H]1C=O | > 25 µg/mL | > 25 µg/mL | 
6 | CC(=O)C[C@@H]1C[C@H]2c3c(c4ccccc4n3C)C[C@@H]([C@@H]1CO)N2C | > 25 µg/mL | > 25 µg/mL | 
7 | CC(O)C[C@@H]1C[C@@H]2N[C@@H](C[C@]23C(=O)N(C)c2ccccc23)[C@@H]1CO (some centres not stated) | > 25 µg/mL | > 25 µg/mL | 
8 | CC(=O)C1=COC[C@@H]2[C@H]1C[C@H]1c3c(c4ccccc4n3C)C[C@@H]2N1C [ALSTONERINE] | > 25 µg/mL | > 25 µg/mL | 10 µM
9 | C[C@H](O)C1=CN2[C@H]3C[C@H]1[C@@H](CO)[C@@H]2Cc1c3n(C)c2ccccc12 | > 25 µg/mL | > 25 µg/mL | 
10 | C[C@@H]1OC[C@@H]2[C@@H](C[C@@H]3N[C@H]2Cc2c3n(C)c3ccccc23)[C@H]1CO | > 25 µg/mL | > 25 µg/mL | 
11 | C/C=C1/CN2CC(=O)c3c4n(c5ccccc35)[C@H](C(=O)OC)[C@H]1C[C@@H]42 | > 25 µg/mL | > 25 µg/mL | 
12 | CC(=O)O[C@@H]1[C@@H]2[C@@H]3C[C@H]4c5c(c6ccccc6n5C)C[C@@H]([C@@H]3CO[C@H]2C)N14 | > 25 µg/mL | > 25 µg/mL | 40 µM
13 | C[C@H](O)C1=CN2[C@H]3C[C@H]1[C@@H](CO)[C@@H]2C[C@@]31C(=O)N(C)c2ccccc21 | > 25 µg/mL | > 25 µg/mL | 
14 | CC(=O)C1=COC[C@@H]2[C@H]1C[C@H]1c3[nH]c4ccccc4c3C[C@@H]2N1C | > 25 µg/mL | > 25 µg/mL | 
15 | C[C@@H]1OC[C@@H]2[C@@H](C[C@H]3c4[nH]c5ccccc5c4C[C@@H]2N3C)[C@@H]1CO | > 25 µg/mL | > 25 µg/mL | 
16 | CC(=O)C(CC(=O)O)[C@@H]1C[C@H]2c3c(c4ccccc4n3C)C[C@@H]([C@@H]1CO)N2C (some centres not stated) | > 25 µg/mL | > 25 µg/mL | 
17 | C[C@@H]1OC[C@@H]2[C@@H](C[C@@H]3N[C@H]2Cc2c3n(C)c3ccccc23)[C@@H]1CO | > 25 µg/mL | > 25 µg/mL | 
18 | CC(O)C[C@@H]1C[C@@H]2N3COC[C@H]1[C@@H]3C[C@]21C(=O)Nc2ccccc21 (some centres not stated) | > 25 µg/mL | > 25 µg/mL | 
19 | C[C@@H]1OC[C@@H]2[C@@H](C[C@H]3c4c(c5ccccc5n4C)C[C@@H]2N3C)[C@H]1CO [MACROCARPINE B] | > 25 µg/mL | > 25 µg/mL | 
20 | CN1[C@H]2C[C@@H]3[C@@H](CO[C@@]4(C)OC(=O)C[C@@H]34)[C@@H]1Cc1c2n(C)c2ccccc12 | > 25 µg/mL | > 25 µg/mL | 
21 | CC(=O)C1=COC[C@H]2[C@@H]3C[C@]4(C(=O)N(C)c5ccccc54)[C@H](C[C@@H]12)N3 | > 25 µg/mL | > 25 µg/mL | 

Row | SMILES | IC50 (KB) | IC50 [1] | IC50 [2]
22 | C[C@H](O)C[C@@H]1C[C@@H]2N[C@@H](C[C@@]23C(=O)Nc2ccccc23)[C@@H]1CO | > 25 µg/mL | > 25 µg/mL | 
23 | CC(O)C[C@@H]1C[C@@H]2N3COC[C@H]1[C@@H]3C[C@]21C(=O)N(C)c2ccccc21 (some centres not stated) | > 25 µg/mL | > 25 µg/mL | 
24 | C/C=C1/CN2CC[C@]3(O)c4ccccc4N4[C@H](C(=O)OC)[C@H]1C[C@H]2[C@@H]43 | > 25 µg/mL | > 25 µg/mL | 
25 | C[C@@H]1OC[C@@H]2[C@@H](C[C@H]3c4c(c5ccccc5n4C)C[C@@H]2N3C)[C@@H]1CO | > 25 µg/mL | > 25 µg/mL | 
26 | C/C=C1\C(=O)OC[C@H]2[C@@H]3Cc4c(n(C)c5ccc(OC)cc45)[C@H](C[C@@H]12)N3 | > 25 µg/mL | > 25 µg/mL | 40 µM
27 | C[C@@H]1OC[C@@H]2[C@H]3C[C@@H]4N([C@H](O)C13)[C@H]2C[C@@]41C(=O)N(C)c2ccccc21 | > 25 µg/mL | > 25 µg/mL | 
28 | C[C@H](O)C[C@H]1C[C@@H]2N3COC[C@@H]1[C@@H]3CC21C(=O)N(C)c2ccccc21 (some centres not stated) | > 25 µg/mL | > 25 µg/mL | 
29 | C[C@@H]1OC[C@@H]2[C@H]3C[C@H]4c5c(c6ccccc6n5C)C[C@@H]2N4[C@H](O)[C@H]31 | > 25 µg/mL | > 25 µg/mL | 40 µM
30 | C/C=C1/CN2[C@H]3C[C@H]1C(CO)[C@@H]2C[C@]31Nc2ccccc2C1=O (some centres not stated) | > 25 µg/mL | > 25 µg/mL | 
31 | COc1ccc2c(c1)c1c(n2C)[C@@H]2C[C@H]3C(=O)OC[C@H]3[C@H](C1)N2C | > 25 µg/mL | > 25 µg/mL | 
32 | CC(=O)C[C@@H]1C[C@@H]2N3[C@@H](C)OC[C@H]1[C@@H]3C[C@]21C(=O)N(C)c2ccccc21 | > 25 µg/mL | > 25 µg/mL | 
33 | C[C@H](O)C[C@@H]1C[C@@H]2N[C@@H](C[C@@]23C(=O)N(C)c2ccccc23)[C@@H]1CO | > 25 µg/mL | > 25 µg/mL | 
34 | C[C@@H]1OC[C@@H]2[C@@H](C[C@H]3c4[nH]c5ccccc5c4C[C@@H]2N3C)[C@H]1CO | > 25 µg/mL | > 25 µg/mL | 
35 | CC(=O)C1=COC[C@H]2[C@@H]3C[C@]4(C(=O)Nc5ccccc54)[C@H](C[C@@H]12)N3 | > 25 µg/mL | > 25 µg/mL | 
36 | C/C=C1/CN2CC[C@@]3(O)c4ccccc4N4[C@H](C(=O)OC)[C@H]1C[C@H]2[C@@H]43 | > 25 µg/mL | > 25 µg/mL | 
37 | CC1=C(C=O)[C@@H]2C[C@H]3c4c(c5ccccc5n4C)C[C@@H]([C@@H]2CO1)N3C [ALSTONERINAL] | > 25 µg/mL | > 25 µg/mL | 
38 | CN1[C@H]2C[C@H]3C(=O)OC[C@H]3[C@@H]1Cc1c2n(C)c2ccccc12 | > 25 µg/mL | > 25 µg/mL | 
39 | CC1=C(C=O)[C@@H]2C[C@H]3c4[nH]c5ccccc5c4C[C@@H]([C@@H]2CO1)N3C | > 25 µg/mL | > 25 µg/mL | 
40 | C[C@@H]1OC[C@@H]2[C@@H](C[C@H]3c4c(c5ccccc5n4C)C[C@@H]2N3C)[C@@H]1C=O [Talcarpine] | > 25 µg/mL | > 25 µg/mL | 
41 | C/C=C1/CN2CCc3c4n(c5ccccc35)[C@H](C(=O)OC)[C@H]1C[C@@H]42 | > 25 µg/mL | > 25 µg/mL | 40 µM
